Reference: ChEMBL document CHEMBL3392973, “Insulin-mimetic selaginellins from Selaginella tamariscina with protein tyrosine phosphatase 1B (PTP1B) inhibitory activity” (J Nat Prod, 2015)
Values joined by “and” are separate entries in the source; they are usually repeats but may differ in a detail not shown here. Equal entries are not always repeated. Active and inactive are the calls of the source. The calls are words filed in the database; no cut-off is given here.

Columns and labels:
[1] = target: T1, Tyrosine-protein phosphatase non-receptor type 1 (Homo sapiens, UniProt P18031); assay: Inhibition of human recombinant PTP1B using p-nitrophenylphosphate as substrate
T1 sequence (P18031 whole entry): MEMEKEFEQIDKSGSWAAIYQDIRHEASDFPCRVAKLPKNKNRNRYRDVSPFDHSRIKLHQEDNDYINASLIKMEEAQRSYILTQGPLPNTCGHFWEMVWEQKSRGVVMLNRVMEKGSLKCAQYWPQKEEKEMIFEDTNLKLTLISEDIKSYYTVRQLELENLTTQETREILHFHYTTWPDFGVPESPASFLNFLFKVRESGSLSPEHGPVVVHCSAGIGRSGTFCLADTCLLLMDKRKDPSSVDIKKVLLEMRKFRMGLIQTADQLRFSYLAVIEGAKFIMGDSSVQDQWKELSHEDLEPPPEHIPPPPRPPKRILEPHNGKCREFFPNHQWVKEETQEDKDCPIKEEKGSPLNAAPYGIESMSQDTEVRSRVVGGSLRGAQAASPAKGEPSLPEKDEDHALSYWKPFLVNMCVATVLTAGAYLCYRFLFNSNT
Outline: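 Human recombinant PTP1B in 50 mM citrate pH 6.0, 0.1 M NaCl, 1 mM EDTA, 1 mM DTT, ± sample, preincubated 10 min at 37 °C. Substrate 2 mM p-NPP, then 20 min at 20 °C, stopped with NaOH, A405. Blank without enzyme corrects for non-enzymatic hydrolysis. IC50 by regression, mean ± SD of three replicates.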

[2] = target: T1, Tyrosine-protein phosphatase non-receptor type 1; assay: Mixed-competitive inhibition of human recombinant PTP1B using p-nitrophenylphosphate as substrate by Lineweaver-Burk plot analysis
[3] = Cytotoxicity against mouse NIH/3T3 cells at 50 uM after 48 hrs by MTT assay; settings: nih3t3, 48 h
[4] = test system: 3T3-L1 (Mus musculus); assay: Induction of 2-NBDG uptake in mouse 3T3-L1 adipocyte cells at 5 uM after 24 hrs measured after 30 mins of 2-NBDG by fluorescence assay
[5] = target: T1, Tyrosine-protein phosphatase non-receptor type 1; assay: Noncompetitive inhibition of human recombinant PTP1B using p-nitrophenylphosphate as substrate by Lineweaver-Burk plot analysis
[6] = target: T1, Tyrosine-protein phosphatase non-receptor type 1; assay: Uncompetitive inhibition of human recombinant PTP1B using p-nitrophenylphosphate as substrate by Lineweaver-Burk plot analysis

Row | Structure (SMILES) | IC50 [1] | Ki [2] | Ki [5] [µM] | Ki [6] [µM] | Activity [3] | Activity [4]
1 | O=C1C=CC(=C(c2ccc(O)cc2)c2c(-c3ccc(O)cc3)ccc(CO)c2C#Cc2ccc(O)cc2)C=C1 | 4.6 µM and 15.9 µM | 3 µM and 13.9 µM | – | – | Non-toxic | Active
2 | OCc1ccc(-c2ccc(O)cc2O)c(C(O)(c2ccc(O)cc2)c2ccc(O)cc2)c1C#Cc1ccc(O)cc1 | 21.6 µM | – | 10.3 | – | Non-toxic | Active
3 | COCc1ccc(-c2ccc(O)cc2O)c(C(O)(c2ccc(O)cc2)c2ccc(O)cc2)c1C#Cc1ccc(O)cc1 | 19.4 µM | – | – | 15.1 | Non-toxic | Active

More lines, in order of falling IC50 [1], values ahead:

Row | IC50 [1] | Ki [2] | Ki [5] [µM] | Ki [6] [µM] | Structure (SMILES) | Activity [3] | Activity [4]
4 | 11.5 µM | 8.9 µM | – | – | COc1ccc(C(=C2C=CC(=O)C=C2)c2c(-c3ccc(O)cc3)ccc(CO)c2C#Cc2ccc(O)cc2)cc1 | – | Active
5 | 0.7 µM | – | – | – | O=C(O)c1nnc(-c2ccc(-c3ccccc3)cc2)o1 | – | –
